Source: ChEMBL document CHEMBL1125894, “Dual-action cephalosporins: cephalosporin 3'-quaternary ammonium quinolones” (1991)
In brackets after ≈: the same amount, converted by molar mass.

Experiments:
[1] = test system: Enterobacter cloacae; assay: In vitro antibacterial activity against Enterobacter cloacae P99; type: functional
Outline: (§1)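 Serial 2-fold dilutions in the NCCLS broth microdilution method for aerobic nonfastidious organisms, with an 18-h incubation. The value is reported as the minimum inhibitory concentration (MIC).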

[2] = test system: Pseudomonas aeruginosa; assay: In vivo activity in murine against Pseudomonas aeruginosa 5712 infection after sc administration.; type: functional; conditions: Pseudomonas aeruginosa, sc; read-out: ED50
Outline: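 Mouse protection test in CD1 Swiss albino mice (18–20 g) infected intraperitoneally with 0.5 mL of diluted P. aeruginosa suspension. Mice received 1.0 mL subcutaneously at the neck base within 5 min of infection and a second treatment 3 h after infection. Doses ranged from 0.05 to 250 mg/kg, with six mice per group. ED50 was calculated by the Reed–Muench method.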

[3] = test system: Citrobacter freundii; assay: In vitro antibacterial activity against Citrobacter freundii BS 16; type: functional; outline: as §1
[4] = test system: Enterobacter cloacae; assay: In vitro antibacterial activity against Enterobacter cloacae 5699; type: functional; outline: as §1
[5] = test system: Escherichia coli; assay: Antibacterial activity against Escherichia coli DC-O; type: functional; outline: as §1
[6] = molecular target: T1, Penicillin-binding protein 1A (Escherichia coli K-12) (UniProt P02918); assay: Concentration required for 90% inhibition against 90 kDa penicillin-binding protein 1a binding using [14C]-Pen G as the radioligand.
T1 sequence (whole entry): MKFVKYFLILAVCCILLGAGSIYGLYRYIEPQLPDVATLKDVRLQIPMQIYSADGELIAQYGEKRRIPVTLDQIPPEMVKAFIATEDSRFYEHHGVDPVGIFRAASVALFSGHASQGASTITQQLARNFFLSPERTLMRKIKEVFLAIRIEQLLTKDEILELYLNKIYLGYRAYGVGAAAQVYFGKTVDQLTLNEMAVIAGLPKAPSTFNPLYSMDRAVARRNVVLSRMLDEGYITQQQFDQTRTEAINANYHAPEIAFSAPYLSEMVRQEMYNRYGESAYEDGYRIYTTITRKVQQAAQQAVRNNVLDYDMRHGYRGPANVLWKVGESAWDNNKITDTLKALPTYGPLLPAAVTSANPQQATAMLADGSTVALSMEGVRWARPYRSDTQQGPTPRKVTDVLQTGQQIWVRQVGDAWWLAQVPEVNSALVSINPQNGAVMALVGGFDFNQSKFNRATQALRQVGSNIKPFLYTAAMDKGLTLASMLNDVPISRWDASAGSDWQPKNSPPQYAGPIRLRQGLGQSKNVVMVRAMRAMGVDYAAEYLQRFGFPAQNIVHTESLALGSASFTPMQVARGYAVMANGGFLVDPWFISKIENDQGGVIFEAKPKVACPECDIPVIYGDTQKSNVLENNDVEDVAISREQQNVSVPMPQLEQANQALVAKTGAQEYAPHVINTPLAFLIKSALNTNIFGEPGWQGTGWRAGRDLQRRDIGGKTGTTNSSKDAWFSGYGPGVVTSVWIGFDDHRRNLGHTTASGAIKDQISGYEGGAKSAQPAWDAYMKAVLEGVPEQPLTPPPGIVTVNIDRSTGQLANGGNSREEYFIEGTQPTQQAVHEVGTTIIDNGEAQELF
Outline: (§2)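 Solubilized membranes from sonicated E. coli DC-0 were used. PBP binding was measured as inhibition of [14C]penicillin G binding to each PBP.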

[7] = test system: Serratia marcescens; assay: In vivo activity in murine against Serratia marcescens SM infection after sc administration.; type: functional
Outline: (§3)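 Mouse protection test in CD1 Swiss albino mice (18–20 g). Mice were infected intraperitoneally with 0.5 mL of a diluted bacterial suspension, then treated within 5 min with one 1.0 mL subcutaneous dose at the dorsal base of the neck. Doses ranged from 0.05 to 250 mg/kg, with six mice per group. ED50 was calculated by the Reed–Muench method.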

[8] = test system: Streptococcus pneumoniae; assay: In vitro antibacterial activity against Streptococcus pneumoniae 6301; type: functional
Outline: (§4)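 Broth macrodilution with serial 2-fold dilutions in cation-supplemented Mueller-Hinton broth containing 10% goat serum. The value is reported as the MIC.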

[9] = test system: Escherichia coli; assay: Concentration required for 90% inhibition against 60 kDa penicillin-binding protein 3 binding using [14C]-Pen G as the radioligand.; outline: as §2
[10] = test system: Pseudomonas aeruginosa; assay: In vitro antibacterial activity against Pseudomonas aeruginosa 5712; type: functional; outline: as §1
[11] = test system: Streptococcus pyogenes; assay: In vitro antibacterial activity against Streptococcus pyogenes 4; type: functional; outline: as §4
[12] = molecular target: T2, Peptidoglycan D,D-transpeptidase MrdA (Escherichia coli K-12) (UniProt P0AD65); assay: Concentration required for 90% inhibition against 66 kDa penicillin-binding protein 2 binding using [14C]-Pen G as the radioligand.; outline: as §2
T2 sequence (whole entry): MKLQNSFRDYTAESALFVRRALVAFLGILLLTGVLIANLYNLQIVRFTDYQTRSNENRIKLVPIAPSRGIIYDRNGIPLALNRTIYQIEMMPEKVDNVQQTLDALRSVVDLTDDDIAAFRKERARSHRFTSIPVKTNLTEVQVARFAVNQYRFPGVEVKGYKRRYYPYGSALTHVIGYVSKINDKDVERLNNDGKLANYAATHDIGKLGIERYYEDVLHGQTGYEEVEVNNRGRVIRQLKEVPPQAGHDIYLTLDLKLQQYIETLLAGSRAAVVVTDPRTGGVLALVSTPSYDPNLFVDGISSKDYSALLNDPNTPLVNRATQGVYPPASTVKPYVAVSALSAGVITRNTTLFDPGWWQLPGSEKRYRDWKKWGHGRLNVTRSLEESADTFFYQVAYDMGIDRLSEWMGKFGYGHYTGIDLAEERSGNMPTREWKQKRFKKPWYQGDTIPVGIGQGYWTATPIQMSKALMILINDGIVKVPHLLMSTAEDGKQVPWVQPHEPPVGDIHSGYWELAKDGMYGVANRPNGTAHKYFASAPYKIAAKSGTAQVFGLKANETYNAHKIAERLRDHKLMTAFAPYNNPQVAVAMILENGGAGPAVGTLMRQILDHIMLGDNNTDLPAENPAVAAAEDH

[13] = test system: Streptococcus pneumoniae; assay: In vivo activity in murine against Streptococcus pneumoniae 6301 infection after sc administration.; type: functional; outline: as §3
[14] = test system: Staphylococcus aureus; assay: In vitro antibacterial activity against Staphylococcus aureus 95(MR); type: functional
Outline: (§5)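 Staphylococci were tested by the standard agar dilution procedure using serial 2-fold dilutions of agent. The value is reported as the MIC.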

[15] = test system: Serratia marcescens; assay: In vitro antibacterial activity against Serratia marcescens SM; type: functional; outline: as §1
[16] = test system: Staphylococcus aureus; assay: In vitro antibacterial activity against Staphylococcus aureus Smith(MS); type: functional; outline: as §5
[17] = molecular target: T3, Penicillin-binding protein 1B (Escherichia coli K-12) (UniProt P02919); assay: Concentration required for 90% inhibition against 90 kDa penicillin-binding protein 1b binding using [14C]-Pen G as the radioligand.; outline: as §2
T3 sequence (whole entry): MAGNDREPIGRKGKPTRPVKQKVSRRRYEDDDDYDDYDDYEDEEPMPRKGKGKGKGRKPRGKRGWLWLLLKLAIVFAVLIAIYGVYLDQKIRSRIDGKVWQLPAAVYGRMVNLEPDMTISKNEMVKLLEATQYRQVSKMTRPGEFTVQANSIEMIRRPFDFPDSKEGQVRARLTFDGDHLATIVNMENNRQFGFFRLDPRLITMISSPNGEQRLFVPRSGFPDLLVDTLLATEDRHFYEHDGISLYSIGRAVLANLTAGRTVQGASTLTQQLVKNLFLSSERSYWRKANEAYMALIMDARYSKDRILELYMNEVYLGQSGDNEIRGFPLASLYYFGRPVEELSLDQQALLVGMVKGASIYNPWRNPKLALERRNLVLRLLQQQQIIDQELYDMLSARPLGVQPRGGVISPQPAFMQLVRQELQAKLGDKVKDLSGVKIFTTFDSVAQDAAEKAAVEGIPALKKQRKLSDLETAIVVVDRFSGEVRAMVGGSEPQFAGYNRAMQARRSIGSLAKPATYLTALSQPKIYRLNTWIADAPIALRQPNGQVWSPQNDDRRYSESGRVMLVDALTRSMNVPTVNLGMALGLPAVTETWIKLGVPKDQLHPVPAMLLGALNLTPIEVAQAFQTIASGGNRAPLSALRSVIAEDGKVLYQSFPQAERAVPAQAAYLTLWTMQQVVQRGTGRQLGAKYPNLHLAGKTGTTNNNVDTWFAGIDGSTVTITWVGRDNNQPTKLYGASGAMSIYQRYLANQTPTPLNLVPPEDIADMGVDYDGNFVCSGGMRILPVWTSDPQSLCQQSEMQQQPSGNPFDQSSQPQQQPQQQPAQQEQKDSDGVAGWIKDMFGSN

[18] = test system: Streptococcus pyogenes; assay: In vivo activity in murine against Streptococcus pyogenes 4 infection after sc administration.; type: functional; outline: as §3
[19] = test system: Escherichia coli; assay: In vivo activity in murine against Escherichia coli 257 infection after sc administration.; type: functional; conditions: Escherichia coli, sc; read-out: ED50; outline: as §3
[20] = test system: Escherichia coli; assay: In vitro antibacterial activity against Escherichia coli 257; type: functional; outline: as §1
[21] = test system: Klebsiella pneumoniae; assay: In vitro antibacterial activity against Klebsiella pneumoniae A; type: functional; outline: as §1
[22] = test system: Citrobacter freundii; assay: In vivo activity in murine against Citrobacter freundii BS#16 infection after sc administration.; type: functional
Outline: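 CD1 Swiss albino mice (18–20 g) infected intraperitoneally with 0.5 mL diluted bacterial culture suspension. Single subcutaneous treatment within 5 min, 1.0 mL at dorsal base of neck, serial dilutions spanning 0.05–250 mg/kg. Six mice per treatment and control group. ED50 (50% protective dose) derived by Reed and Muench method.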

[23] = test system: Enterobacter cloacae; assay: In vivo activity in murine against Enterobacter cloacae 5699 infection after sc administration.; type: functional; outline: as §3
[24] = test system: Staphylococcus aureus; assay: In vivo activity in murine against Staphylococcus aureus 753(MR) infection after sc administration.; type: functional; outline: as §3
[25] = test system: Klebsiella pneumoniae; assay: In vivo activity in murine against Klebsiella pneumoniae A infection after sc administration.; type: functional; outline: as §3
[26] = test system: Staphylococcus aureus; assay: In vivo activity in murine against Staphylococcus aureus Smith (MS) infection after sc administration.; type: functional; outline: as §3

| SMILES | MIC [1] [µg/mL] | ED50 [2] [mg/kg] | MIC [3] [µg/mL] | MIC [4] [µg/mL] | MIC [5] [µg/mL] | Concentration [6] [µg/mL] | ED50 [7] [mg/kg] | MIC [8] [µg/mL] | Concentration [9] [µg/mL] | MIC [10] [µg/mL] | MIC [11] [µg/mL] | Concentration [12] [µg/mL] | ED50 [13] [mg/kg] | MIC [14] [µg/mL] | MIC [15] [µg/mL] | MIC [16] [µg/mL] | ED50 [18] [mg/kg] | ED50 [19] [mg/kg] | MIC [20] [µg/mL] | MIC [21] [µg/mL] | further results |
| --- | --- | --- | --- | --- | --- | --- | --- | --- | --- | --- | --- | --- | --- | --- | --- | --- | --- | --- | --- | --- | --- |
| CO/N=C(\C(=O)N[C@@H]1C(=O)N2C(C(=O)[O-])=C(C[N+]3(C)CCN(c4c(F)cc5c(=O)c(C(=O)O)cn(CCF)c5c4F)CC3)CS[C@H]12)c1csc(N)n1 | 0.5 (≈ 0.654 µM) | > 250 | 2 (≈ 2.62 µM) | 0.5 (≈ 0.654 µM) | 0.2 (≈ 0.262 µM) | > 100 | 10 | 0.063 (≈ 0.0824 µM) | 0.1 | 32 (≈ 41.8 µM) | 0.125 (≈ 0.163 µM) | 100 | 12 | 4 (≈ 5.23 µM) | 1 (≈ 1.31 µM) | 4 (≈ 5.23 µM) | < 5 | < 0.5 | 0.125 (≈ 0.163 µM) | 0.5 (≈ 0.654 µM) | Concentration [17]: > 100 µg/mL |
| CC(C)(O/N=C(\C(=O)N[C@@H]1C(=O)N2C(C(=O)[O-])=C(C[n+]3ccccc3)CS[C@H]12)c1csc(N)n1)C(=O)O [CEFTAZIDIME] | – | 217 | – | – | – | – | 67 | – | – | – | – | – | 3 | – | – | – | 12 | < 0.5 | – | – | ED50 [22]: 22 mg/kg; ED50 [23]: 25 mg/kg; ED50 [24]: 62 mg/kg; ED50 [25]: < 2 mg/kg; ED50 [26]: < 2 mg/kg |
| CO/N=C(\C(=O)N[C@@H]1C(=O)N2C(C(=O)O)=C(COC(C)=O)CS[C@H]12)c1csc(N)n1 [CEFOTAXIME] | 64 (≈ 141 µM) | > 250 | 128 (≈ 281 µM) | 0.125 (≈ 0.274 µM) | 0.06 (≈ 0.132 µM) | 0.1 | > 50 | 0.016 (≈ 0.0351 µM) | 0.1 | 64 (≈ 141 µM) | < 0.008 | 100 | 90 | 128 (≈ 281 µM) | 0.25 (≈ 0.549 µM) | 1 (≈ 2.2 µM) | 7 | 0.37 | 0.031 (≈ 0.0681 µM) | 0.031 (≈ 0.0681 µM) | Concentration [17]: 0.5 µg/mL |
| C[N+]1(CC2=C(C(=O)[O-])N3C(=O)[C@@H](NC(=O)COc4ccccc4)[C@H]3SC2)CCN(c2ccccc2)CC1 | > 128 | – | > 128 | 64 (≈ 122 µM) | – | – | – | 0.125 (≈ 0.239 µM) | – | > 128 | 0.031 (≈ 0.0593 µM) | – | – | 128 (≈ 245 µM) | > 128 | 0.063 (≈ 0.121 µM) | – | – | 32 (≈ 61.2 µM) | 32 (≈ 61.2 µM) | – |
